Screening data from PubChem.
Only some compounds are listed: those with a hit (about 1.8% of all), similar ones and a draw of the others.
LYP inh 2: LYP (human) phosphatase inhibition; recombinant LYP catalytic domain, DiFMUP fluorescence; Q9Y2R2; inhibition, % at 2 µM; AID 640; 96,000 compounds, 0.21% hits;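 active means inhibition at 2 µM at or above a set limit, the screen mean plus 3 SD, cut at about 24% in these data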
PLK1 inh: blocks human PLK1 kinase activity | inhibition, % at 10 µM | P53350 | 97,000 compounds, 0.53% hits | recombinant PLK1 kinase, TR-FRET peptide phosphorylation;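 active means inhibition of 50% or more in the single-concentration screen; inactive means inhibition below 50%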
Target sequence (P53350 whole entry, looked up): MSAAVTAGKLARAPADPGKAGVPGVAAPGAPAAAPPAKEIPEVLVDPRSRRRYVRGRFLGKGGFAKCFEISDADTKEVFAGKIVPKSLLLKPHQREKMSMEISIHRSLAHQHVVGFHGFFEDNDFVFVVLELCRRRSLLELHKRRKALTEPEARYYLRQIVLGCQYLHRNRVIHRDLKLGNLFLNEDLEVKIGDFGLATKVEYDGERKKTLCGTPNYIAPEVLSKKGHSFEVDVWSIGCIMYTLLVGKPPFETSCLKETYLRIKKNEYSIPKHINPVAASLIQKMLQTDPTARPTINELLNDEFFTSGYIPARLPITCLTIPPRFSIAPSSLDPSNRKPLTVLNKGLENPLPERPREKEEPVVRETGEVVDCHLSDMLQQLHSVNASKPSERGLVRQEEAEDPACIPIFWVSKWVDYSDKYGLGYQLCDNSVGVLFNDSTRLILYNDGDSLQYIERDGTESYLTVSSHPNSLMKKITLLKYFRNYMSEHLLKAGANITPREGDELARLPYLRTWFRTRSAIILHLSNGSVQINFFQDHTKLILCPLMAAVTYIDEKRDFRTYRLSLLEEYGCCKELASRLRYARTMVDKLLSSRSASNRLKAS
HIV Rev-RRE inh: inhibitors of HIV-1 Rev-RRE RNA interaction; AID 704; 97,000 compounds, 0.79% hits; inhibition, % at 8 µM; Rev peptide-RRE RNA binding, FRET;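 active means inhibition above the screen-wide mean plus 3 SD, cut at about 35% in these data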
Target sequence (P05866 whole entry, looked up): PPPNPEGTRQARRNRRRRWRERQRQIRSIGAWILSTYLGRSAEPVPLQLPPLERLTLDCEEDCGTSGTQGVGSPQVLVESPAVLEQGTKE
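Test system – labelled RRE RNA duplex and labelled Rev peptide · Reagent – labelled Rev peptide · Doses – one concentration, 8 µM nominal · Incubation – 5 + 15 min at 25 °C · Signal – FRET fluorescence readout · Read-out basis – % inhibition of FRET ratio versus controls · Control set – DMSO wells as 0% and neomycin B wells as 100% inhibition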
EphB4 antag: EphB4-ephrin-B2 interaction antagonism; inhibition, % at 7 µM; AID 720; P54760; EphB4 LBD / TNYL-RAW-Alexa532 peptide, fluorescence polarization; 97,000 compounds, 0.15% hits;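 active means inhibition above the screen-wide mean inhibition plus 3 SD, cut at about 15% in these data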
PTPN22 act: activators of human LYP (PTPN22) phosphatase | recombinant LYP, DiFMUP fluorescence; 0 = plate median, 100 = signal doubled | activation, % at 2 µM | 96,000 compounds, 0.11% hits | AID 697;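 active means activation at 2 µM above a set limit, the mean plus 5 SD, cut at about 37% in these data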
PLK1 PBD inh: Plk1 (human) PBD binding inhibition | 97,000 compounds, 0.13% hits | inhibition, %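 (tested at about 20 µM)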 | Plk1 PBD phosphopeptide binding, fluorescence polarization | AID 693; in the data active means inhibition above about 34%, passing the limit was not always enough
Of the large screens only hits and unclear results are named; the others gave an inactive call; [ ] = dose if it differs, or a comment.

O=C(CN1C(=O)NC2(CCCC2)C1=O)NCCC1=CCCCC1	EphB4 antag 16
O=C1c2cccc3c(N4CCCCC4)ccc(c23)C(=O)N1CCO	HIV Rev-RRE inh 118.0[fluorescence artefact?]
CC(=O)Nc1nc2n(n1)C(c1ccc(F)cc1)C=C(c1ccccc1)N2 (stereo not drawn)	HIV Rev-RRE inh 56.3
COc1ccc(Br)cc1C1NC(=O)NC(C)=C1C(=O)N(C)C (stereo not drawn)	none
C=CCOc1cccc(C2C(C(=O)c3ccc(C)o3)=C(O)C(=O)N2c2nccs2)c1 (stereo not drawn)	HIV Rev-RRE inh 78.3
O=C(CSc1nnc(-c2ccccn2)n1Cc1ccccc1)NC1CCCC1	EphB4 antag 15.8
CCC(C(=O)NCc1ccccc1OC)n1nc(C)n2c(cc3occc32)c1=O (stereo not drawn)	none
CCCCCSc1nnc2c(n1)OC(C)N(C(C)=O)c1ccccc1-2 (stereo not drawn)	PLK1 inh 57.2 (no result: LYP inh 2, PTPN22 act)
N#Cc1c(Sc2ncc(C(F)(F)F)cc2Cl)nsc1C/C=N\OCc1ccccc1Br	HIV Rev-RRE inh 69.2
CCOC(=O)N1CCN(C(=O)CSCc2nc(-c3ccccc3C)oc2C)CC1	none
COC(=O)C1=NN(c2ccccc2)C2(S1)SC(C(C)=O)=C(C)N2c1ccccc1 (stereo not drawn)	none
CCN(CC)CCNC(=O)Cn1nc(Cc2cccnc2)c2ccccc2c1=O	PLK1 inh 61.9 (no result: LYP inh 2, PTPN22 act)
Cc1cc(/C=C2/SC(=S)N(c3cccc(Cl)c3)C2=O)c(C)n1-c1cccnc1	HIV Rev-RRE inh 38.6
O=C(c1nc2n(n1)C(c1ccc(Cl)cc1)C=C(c1ccccc1)N2)N1CCOCC1 (stereo not drawn)	HIV Rev-RRE inh 118.1[fluorescence artefact?]
O=c1[nH]c(SCc2nc3c(cnn3-c3ccccc3)c(=O)[nH]2)nc2ccccc12	none
CCN1CCN(CC(=O)Nc2ccc(C)cc2C)C(=O)C1=O	none
COc1ccc(-c2nc(CN3CCC(C(=O)N4CCc5ccccc54)CC3)c(C)o2)cc1OC	PLK1 inh 61 (no result: LYP inh 2, PTPN22 act)
CC(C)CNC(=O)c1cc2nc(C3CC3)cc(C(F)(F)F)n2n1	none
COCCNC(=O)C(=O)N/N=C/c1ccccc1C(F)(F)F	none
CNC(=O)CN(c1ccc(F)cc1)S(=O)(=O)c1cc(C)ccc1OC	none
COc1ccc(S(=O)(=O)Cc2ccc(C(=O)N3CCCC3)o2)cc1	none
CCC(=O)Nc1nc2n(n1)C(c1ccc(OC)cc1)C=C(c1ccccc1)N2 (stereo not drawn)	HIV Rev-RRE inh 44.6
COc1ccc(C2C(C(C)=O)=C(C)N=c3s/c(=C\c4ccco4)c(=O)n32)c(OC)c1 (stereo not drawn)	none
CSc1ccc(S(=O)(=O)NCc2ccc(Cl)cc2Cl)cc1	none
COc1ccc(-c2csc(NC(=O)C3CCCCN3S(=O)(=O)c3ccccc3)n2)cc1 (stereo not drawn)	none
C=CCNC(=S)NNC(=O)c1cccn(Cc2ccc(Cl)c(Cl)c2)c1=O	LYP inh 2 27.6
Cc1ccc(S(=O)(=O)c2c(N)n(Cc3ccco3)c3nc4ccccc4nc23)cc1	HIV Rev-RRE inh 59.5
N#Cc1cc(N)ccc1Sc1ccc(Cl)cc1	none
N#Cc1ncc(C(F)(F)F)cc1Sc1ccc(N)cc1	EphB4 antag 16.1
C=CCc1ccc(OCCOCCOc2ccccc2[N+](=O)[O-])c(OC)c1	none
Cc1cc(C2C(C#N)=C(N)OC3=C2C(=O)CCC3)c(C)s1 (stereo not drawn)	none
Cc1n[nH]c(C)c1N1C(=O)c2cccc3c(N4CCCCCC4)ccc(c23)C1=O	HIV Rev-RRE inh 134.1[fluorescence artefact?]
CCOC(=O)C(C)Sc1nnc(-c2c[nH]c3ccccc23)n1C (stereo not drawn)	none
O=C(c1ccc(Cl)c(S(=O)(=O)N2CCOCC2)c1)N1CCN(Cc2ccccc2)CC1	none
CN1CCN(C(=O)CN(c2cc(C(F)(F)F)ccc2Cl)S(C)(=O)=O)CC1	none
CCc1nnc(NS(=O)(=O)c2ccc(NC(=S)NC(=O)/C=C/c3ccc(C(C)C)cc3)cc2)s1	LYP inh 2 33.4
O=C(CSc1nc(-c2ccccc2)cc(=O)[nH]1)Nc1ccccn1	none
COc1ccc(CN2CCN(C(=O)c3ccco3)CC2)cc1	LYP inh 2 37
COc1ccc(S(=O)(=O)Cc2ccc(C(=O)N3CCN(c4ccccn4)CC3)o2)cc1	PLK1 inh 66 (no result: LYP inh 2, PTPN22 act)
Cc1cc(NC(=O)c2nn3cccnc3c2Cl)no1	none
O=C(O)C1(c2cccc(Cl)c2)CCC1	none
Cc1cccc(N=c2oc3cc(O)ccc3cc2C(N)=O)c1	HIV Rev-RRE inh 47
Cc1cnc(N)c2c(=O)oc3ccccc3c12	PLK1 inh 52.0 (no result: LYP inh 2, PTPN22 act)
Cn1cccc1P(=O)(c1cccn1C)c1cccn1C	none
CCOC(=O)C(=O)Nc1ccccc1C(=O)Nc1ccc(OC)cc1	none
CC(=O)Nc1nc2n(n1)C(c1ccccc1)C=C(c1ccccc1)N2 (stereo not drawn)	none
CNC(=S)NNC(=O)c1cccn(Cc2cccc(Cl)c2)c1=O	LYP inh 2 59.7
CCn1cc(C(=O)Nc2nnc(C)s2)c(=O)c2cc(F)c(N3CCN(C(=O)c4ccco4)CC3)cc21	none
CCN1CCc2c(sc(N)c2C(N)=O)C1	HIV Rev-RRE inh 63
CC1(C)Cc2c(C#N)c(N3CCN(C(=O)c4ccccc4Cl)CC3)nc(-c3ccco3)c2CS1	HIV Rev-RRE inh 50.8
COC(=O)c1c(C)c2c(C)cc3ccccn3c-2c1C(=O)OC	HIV Rev-RRE inh 45.9
Cc1ccc(C(=O)/C=C/c2ccc3c(c2)OCO3)o1	PLK1 inh 63.9
Oc1c(C=Nc2cccc3cccnc23)sc2ccccc12	HIV Rev-RRE inh 133.3[fluorescence artefact?]
O=C1C(=O)N(CCN2CCCCC2)c2ccccc21	PLK1 inh 53.5
O=C(c1ccco1)N1CCN=C1SCc1cccnc1	none
Cc1ccc2cc3c(N)c(C(=O)N4CCOCC4)sc3nc2c1	none
CN1/C(=C\C=Nc2ccc3ccccc3c2)C(C)(C)c2ccccc21	HIV Rev-RRE inh 63
CCN(CC)CCNc1ncnc2c1[nH]c1ccc(OC)cc12	none
O=C(CCCN1C(=O)c2cccc3cccc(c23)C1=O)N1CCc2ccccc2C1	none
O=c1[nH]cnc2scc(-c3ccccc3)c12	PLK1 inh 67.7
C=CCN1C(=O)S/C(=C\c2ccc(N3CCOCC3)cc2C)C1=O	HIV Rev-RRE inh 39.5
COc1ccc(N=NC2=C(O)CC(C)(C)CC2=O)c(OC)c1	HIV Rev-RRE inh 58.8
Cc1cc(-c2c(C)[nH]n(-c3ccc(Cl)cc3)c2=O)n[nH]1	LYP inh 2 82.4
Cc1c(CCO)c(=O)[nH]n1C(=O)c1ccc(F)cc1	none
